In ChEMBL document CHEMBL1817577, “Pachastrissamine (jaspine B) and its stereoisomers inhibit sphingosine kinases and atypical protein kinase C” (Bioorg Med Chem, 2011) one finds inhibition data, which are given here for 9 molecules.

In assay [1] the target is T1, Sphingosine kinase 2 (Homo sapiens) (UniProt Q9NRA0).
T1 sequence (whole entry): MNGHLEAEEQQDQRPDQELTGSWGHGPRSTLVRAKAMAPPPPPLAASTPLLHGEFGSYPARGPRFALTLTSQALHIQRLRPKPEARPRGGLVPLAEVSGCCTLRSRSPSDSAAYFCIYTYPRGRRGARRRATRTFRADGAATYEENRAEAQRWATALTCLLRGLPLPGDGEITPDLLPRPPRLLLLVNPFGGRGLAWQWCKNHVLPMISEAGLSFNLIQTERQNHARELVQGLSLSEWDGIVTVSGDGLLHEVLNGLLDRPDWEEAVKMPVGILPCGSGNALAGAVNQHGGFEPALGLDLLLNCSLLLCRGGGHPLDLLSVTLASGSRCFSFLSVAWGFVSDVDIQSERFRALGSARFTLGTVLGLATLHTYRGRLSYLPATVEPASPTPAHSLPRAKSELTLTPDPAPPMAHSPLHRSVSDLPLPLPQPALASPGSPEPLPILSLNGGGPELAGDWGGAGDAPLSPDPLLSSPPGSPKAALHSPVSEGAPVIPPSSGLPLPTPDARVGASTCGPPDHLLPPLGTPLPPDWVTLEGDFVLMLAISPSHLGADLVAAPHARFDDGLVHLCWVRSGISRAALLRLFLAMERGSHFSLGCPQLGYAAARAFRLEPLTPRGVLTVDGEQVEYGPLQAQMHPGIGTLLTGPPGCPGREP
The experiment in a line: Inhibition of N-terminal GST-fused sphingosine kinase 2 (1-618) expressed in baculovirus expression system assessed as inhibition of sphingosine phosphorylation after 1 hr by off-chip mobility shift assay. More on the design: concentration or dose not given beside the values. As to conditions: concentration not given here. In outline:
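Glutathione-sepharose-purified GST fusion tested over a concentration series (DMSO stock diluted fourfold in 20 mM HEPES pH 7.5, 0.01% Triton X-100, 2 mM DTT). Reaction: 1 μM sphingosine, 600 μM ATP, 5 mM MgCl2, 1 h at room temperature, n = 4. Electrophoretic P/(P+S) read-out normalized to controls; IC50 fitted.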

The target of assay [2] is Sphingosine kinase 1 (Homo sapiens) (UniProt Q9NYA1). Put plainly: Inhibition of N-terminal GST-fused sphingosine kinase 1 (1-384) expressed in baculovirus expression system assessed as inhibition of sphingosine phosphorylation after 1 hr by off-chip mobility shift assay. Further details: concentration or dose not given beside the values. As to conditions: concentration not given here. In outline:
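GST-fusion enzyme purified on glutathione sepharose. Compound series in DMSO diluted fourfold into 20 mM HEPES pH 7.5, 0.01% Triton X-100, 2 mM DTT. Reaction: 1 μM sphingosine, 25 μM ATP, 5 mM MgCl2, 1 h at room temperature (n = 4). Substrate and product separated electrophoretically; P/(P+S) ratio against no-enzyme and no-inhibitor controls; IC50 from concentration series.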

For assay [3], the target named is Protein kinase C alpha type (Homo sapiens) (UniProt P17252). The experiment in a line: Inhibition of N-terminal GST-fused PKCalpha (1-672) expressed in baculovirus expression system at 30 uM after 1 hr by off-chip mobility shift assay relative to control. Put shortly:
(§1)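 Enzymes purified by glutathione sepharose. DMSO compound stock diluted fourfold into 20 mM HEPES pH 7.5, 0.01% Triton X-100, 2 mM DTT, with phosphatidylserine (50 μg/mL), diacylglycerol (5 μg/mL) and 50 μM CaCl2. Reaction: 1 μM PKCθ substrate peptide (N-FL), 25 μM ATP, 5 mM MgCl2, 1 h at room temperature (n = 2). Read-out is electrophoretic P/(P+S) ratio, normalized to no-enzyme and no-inhibitor controls.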

Assay [4] concerns the target Protein kinase C theta type (Homo sapiens) (UniProt Q04759). Put plainly: Inhibition of N-terminal GST-fused PKCtheta (1-706) expressed in baculovirus expression system at 30 uM after 1 hr by off-chip mobility shift assay relative to control. Put shortly:
(§2)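 Buffer is HEPES pH 7.5 (20 mM), 0.01% Triton X-100, 2 mM DTT, with phosphatidylserine (50 μg/mL) and diacylglycerol (5 μg/mL) but no CaCl2. Reaction: 1 μM PKCθ substrate (N-FL), 25 μM ATP, 5 mM MgCl2, 1 h at room temperature, n = 2. Read-out is electrophoretic separation, P/(P+S) ratio, controls as 0% and 100% inhibition.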

The target of assay [5] is Protein kinase C gamma type (Homo sapiens) (UniProt P05129). Put plainly: Inhibition of N-terminal GST-fused PKCgamma (1-697) expressed in baculovirus expression system at 30 uM after 1 hr by off-chip mobility shift assay relative to control. Put shortly:
as §1

Assay [6] addresses T2, Protein kinase C epsilon type (Homo sapiens) (UniProt Q02156).
T2 sequence (whole entry): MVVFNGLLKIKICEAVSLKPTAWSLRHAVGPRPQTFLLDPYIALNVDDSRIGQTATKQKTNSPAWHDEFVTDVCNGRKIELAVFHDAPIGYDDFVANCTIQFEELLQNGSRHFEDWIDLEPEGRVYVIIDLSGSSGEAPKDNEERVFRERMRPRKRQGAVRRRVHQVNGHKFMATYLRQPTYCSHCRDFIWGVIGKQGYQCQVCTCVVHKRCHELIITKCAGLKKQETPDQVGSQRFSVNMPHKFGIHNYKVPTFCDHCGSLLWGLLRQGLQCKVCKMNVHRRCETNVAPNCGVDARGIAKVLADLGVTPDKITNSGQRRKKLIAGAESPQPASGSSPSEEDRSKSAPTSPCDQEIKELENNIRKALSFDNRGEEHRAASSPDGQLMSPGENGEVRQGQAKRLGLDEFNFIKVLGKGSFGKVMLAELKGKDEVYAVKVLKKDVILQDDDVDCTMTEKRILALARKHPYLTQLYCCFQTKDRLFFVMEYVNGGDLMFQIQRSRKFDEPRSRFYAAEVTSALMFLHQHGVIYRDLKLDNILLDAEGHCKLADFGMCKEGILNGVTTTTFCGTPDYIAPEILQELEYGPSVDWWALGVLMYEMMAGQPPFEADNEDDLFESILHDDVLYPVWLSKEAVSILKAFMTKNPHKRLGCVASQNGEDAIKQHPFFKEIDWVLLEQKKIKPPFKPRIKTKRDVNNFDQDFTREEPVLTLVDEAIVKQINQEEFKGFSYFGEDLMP
The experiment in a line: Inhibition of N-terminal GST-fused PKCepsilon (1-737) expressed in baculovirus expression system at 30 uM after 1 hr by off-chip mobility shift assay relative to control. Put shortly:
(§3)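 Lipid-activated reactions (phosphatidylserine 50 μg/mL, diacylglycerol 5 μg/mL), no CaCl2. Buffer is 20 mM HEPES pH 7.5, 0.01% Triton X-100, 2 mM DTT, with 1 μM N-FL PKCθ substrate peptide, 10 μM ATP and 5 mM MgCl2. Incubated 1 h at room temperature, n = 2. Product ratio P/(P+S) from electrophoretic peak heights, scaled between no-enzyme (100%) and no-inhibitor (0%) controls.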

Assay [7] concerns the target Protein kinase C eta type (Homo sapiens) (UniProt P24723). The experiment in a line: Inhibition of N-terminal GST-fused PKCeta (1-683) expressed in baculovirus expression system at 30 uM after 1 hr by off-chip mobility shift assay relative to control. Put shortly: as §2
Assay [8] deals with Protein kinase C delta type (Homo sapiens) (UniProt Q05655). Put plainly: Inhibition of N-terminal GST-fused PKCdelta (1-676) expressed in baculovirus expression system at 30 uM after 1 hr by off-chip mobility shift assay relative to control. Put shortly: as §3
In assay [9] the target is T3, Protein kinase C zeta type (Homo sapiens) (UniProt Q05513).
T3 sequence (whole entry): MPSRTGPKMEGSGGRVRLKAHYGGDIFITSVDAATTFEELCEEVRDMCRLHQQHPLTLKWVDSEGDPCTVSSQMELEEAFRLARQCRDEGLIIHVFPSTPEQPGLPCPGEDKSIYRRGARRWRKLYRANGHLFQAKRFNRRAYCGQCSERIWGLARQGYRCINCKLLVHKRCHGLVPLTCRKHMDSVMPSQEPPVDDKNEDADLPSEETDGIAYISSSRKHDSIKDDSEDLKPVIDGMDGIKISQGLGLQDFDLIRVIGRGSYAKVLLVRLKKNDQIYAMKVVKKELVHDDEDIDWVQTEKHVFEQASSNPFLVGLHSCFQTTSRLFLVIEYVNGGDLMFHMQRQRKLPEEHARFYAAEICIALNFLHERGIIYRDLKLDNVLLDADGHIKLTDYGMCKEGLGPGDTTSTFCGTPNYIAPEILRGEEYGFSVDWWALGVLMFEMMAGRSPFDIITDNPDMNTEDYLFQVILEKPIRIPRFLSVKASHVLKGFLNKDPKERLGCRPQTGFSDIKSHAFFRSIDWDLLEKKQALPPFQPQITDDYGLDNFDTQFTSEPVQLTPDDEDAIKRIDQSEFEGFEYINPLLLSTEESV
Put plainly: Inhibition of N-terminal GST-fused PKCzeta (1-592) expressed in baculovirus expression system at 30 uM after 1 hr by off-chip mobility shift assay relative to control. Put shortly: (§4)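 No lipid cofactors and no calcium. Reaction buffer is 20 mM HEPES pH 7.5, 0.01% Triton X-100, 2 mM DTT, with 1 μM PKCθ substrate peptide (N-FL), 5 μM ATP and 5 mM MgCl2. Incubated 1 h at room temperature (n = 2). Electrophoretic mobility shift read-out of P/(P+S); normalized to no-enzyme and no-inhibitor controls.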

The target of assay [10] is Protein kinase C beta type (Homo sapiens) (UniProt P05771). Put plainly: Inhibition of N-terminal GST-fused PKCbeta1 (1-671) expressed in baculovirus expression system at 30 uM after 1 hr by off-chip mobility shift assay relative to control. In outline:
as §1

The target of assay [11] is Protein kinase C iota type (Homo sapiens) (UniProt P41743). The experiment in a line: Inhibition of N-terminal GST-fused PKClota (1-587) expressed in baculovirus expression system at 30 uM after 1 hr by off-chip mobility shift assay relative to control.
The target of assay [12] is Protein kinase C beta type (Homo sapiens) (UniProt P05771). Put plainly: Inhibition of N-terminal GST-fused PKCbeta2 (1-673) expressed in baculovirus expression system at 30 uM after 1 hr by off-chip mobility shift assay relative to control. Put shortly: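 Same buffer as the other conventional PKCs (20 mM HEPES pH 7.5, 0.01% Triton X-100, 2 mM DTT), with phosphatidylserine 50 μg/mL, diacylglycerol 5 μg/mL and 50 μM CaCl2. Reaction: 1 μM PKCθ substrate peptide (N-FL), 10 μM ATP, 5 mM MgCl2, 1 h at room temperature, duplicate. Substrate and product separated electrophoretically; inhibition from P/(P+S) versus no-enzyme and no-inhibitor controls.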

Assay [13] concerns the target Protein kinase C iota type (Homo sapiens) (UniProt P41743). Put plainly: Inhibition of N-terminal GST-fused PKClota (1-587) expressed in baculovirus expression system at 3 uM after 1 hr by off-chip mobility shift assay relative to control.
The target of assay [14] is T3, Protein kinase C zeta type (Homo sapiens). The experiment in a line: Inhibition of N-terminal GST-fused PKCzeta (1-592) expressed in baculovirus expression system at 3 uM after 1 hr by off-chip mobility shift assay relative to control. Put shortly:
as §4

Protein kinase C iota type (Homo sapiens), sequence (P41743 whole entry, looked up, the tested form may be a part): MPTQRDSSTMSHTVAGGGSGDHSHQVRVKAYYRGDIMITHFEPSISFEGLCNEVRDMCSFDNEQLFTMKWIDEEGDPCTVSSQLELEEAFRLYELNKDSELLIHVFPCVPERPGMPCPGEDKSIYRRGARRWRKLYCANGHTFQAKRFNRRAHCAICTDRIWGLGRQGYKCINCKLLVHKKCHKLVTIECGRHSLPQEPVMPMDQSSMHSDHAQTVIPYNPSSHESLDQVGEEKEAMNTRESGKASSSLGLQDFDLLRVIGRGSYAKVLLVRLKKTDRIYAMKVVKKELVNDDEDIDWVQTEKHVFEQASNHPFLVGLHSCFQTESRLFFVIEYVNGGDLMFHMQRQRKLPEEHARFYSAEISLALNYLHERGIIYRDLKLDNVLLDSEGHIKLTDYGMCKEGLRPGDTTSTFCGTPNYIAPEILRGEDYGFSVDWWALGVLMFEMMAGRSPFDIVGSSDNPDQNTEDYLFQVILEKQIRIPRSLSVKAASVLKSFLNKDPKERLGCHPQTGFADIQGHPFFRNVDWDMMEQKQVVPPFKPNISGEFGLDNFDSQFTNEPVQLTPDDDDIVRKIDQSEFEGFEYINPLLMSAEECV
Protein kinase C eta type (Homo sapiens), sequence (P24723 whole entry, the tested form may be a part): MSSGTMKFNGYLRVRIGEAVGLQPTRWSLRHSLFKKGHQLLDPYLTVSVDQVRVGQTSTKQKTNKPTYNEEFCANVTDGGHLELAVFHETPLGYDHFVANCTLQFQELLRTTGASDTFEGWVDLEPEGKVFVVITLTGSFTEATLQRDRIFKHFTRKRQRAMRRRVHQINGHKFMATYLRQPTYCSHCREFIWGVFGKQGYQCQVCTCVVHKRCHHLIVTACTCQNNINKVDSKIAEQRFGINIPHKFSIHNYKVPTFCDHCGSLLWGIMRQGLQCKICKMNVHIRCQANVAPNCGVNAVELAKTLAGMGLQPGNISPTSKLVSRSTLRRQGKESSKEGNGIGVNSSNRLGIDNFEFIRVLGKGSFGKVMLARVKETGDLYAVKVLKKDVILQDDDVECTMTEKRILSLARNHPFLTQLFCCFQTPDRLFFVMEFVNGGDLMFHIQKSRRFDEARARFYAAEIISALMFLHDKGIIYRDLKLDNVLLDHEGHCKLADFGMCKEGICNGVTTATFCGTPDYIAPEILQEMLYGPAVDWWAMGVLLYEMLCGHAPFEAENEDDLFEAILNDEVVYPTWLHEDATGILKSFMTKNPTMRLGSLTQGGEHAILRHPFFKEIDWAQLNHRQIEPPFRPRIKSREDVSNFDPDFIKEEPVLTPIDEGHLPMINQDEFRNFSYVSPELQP
Sphingosine kinase 1 (Homo sapiens), sequence (Q9NYA1 whole entry, the tested form may be a part): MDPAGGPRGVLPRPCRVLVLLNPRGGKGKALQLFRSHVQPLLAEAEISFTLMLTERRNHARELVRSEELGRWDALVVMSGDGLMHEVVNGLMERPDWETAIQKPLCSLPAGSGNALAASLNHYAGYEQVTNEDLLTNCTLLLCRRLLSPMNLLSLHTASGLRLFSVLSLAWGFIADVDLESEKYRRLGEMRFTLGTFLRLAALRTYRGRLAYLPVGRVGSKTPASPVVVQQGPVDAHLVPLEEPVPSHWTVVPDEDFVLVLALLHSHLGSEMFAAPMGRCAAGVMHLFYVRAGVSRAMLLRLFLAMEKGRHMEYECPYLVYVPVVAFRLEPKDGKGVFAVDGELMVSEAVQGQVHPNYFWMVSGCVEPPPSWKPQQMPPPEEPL
Protein kinase C theta type (Homo sapiens), sequence (Q04759 whole entry, looked up, the tested form may be a part): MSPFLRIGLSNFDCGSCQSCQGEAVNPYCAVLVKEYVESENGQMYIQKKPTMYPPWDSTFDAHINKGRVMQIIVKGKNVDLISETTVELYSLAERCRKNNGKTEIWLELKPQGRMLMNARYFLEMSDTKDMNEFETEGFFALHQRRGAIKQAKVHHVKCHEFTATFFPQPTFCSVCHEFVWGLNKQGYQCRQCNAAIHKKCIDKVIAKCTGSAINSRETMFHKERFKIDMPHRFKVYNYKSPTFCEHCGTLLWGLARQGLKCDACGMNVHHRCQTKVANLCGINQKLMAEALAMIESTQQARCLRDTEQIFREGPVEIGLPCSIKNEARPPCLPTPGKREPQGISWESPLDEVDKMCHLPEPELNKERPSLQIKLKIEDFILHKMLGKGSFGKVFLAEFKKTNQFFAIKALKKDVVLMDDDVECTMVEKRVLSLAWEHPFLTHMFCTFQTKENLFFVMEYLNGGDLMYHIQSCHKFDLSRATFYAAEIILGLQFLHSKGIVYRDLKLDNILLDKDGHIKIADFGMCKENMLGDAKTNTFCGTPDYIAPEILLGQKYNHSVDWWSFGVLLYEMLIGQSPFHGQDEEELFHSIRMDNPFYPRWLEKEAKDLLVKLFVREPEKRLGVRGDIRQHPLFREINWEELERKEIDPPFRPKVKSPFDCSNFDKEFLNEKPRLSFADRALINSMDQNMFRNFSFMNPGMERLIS
Protein kinase C beta type (Homo sapiens), sequence (P05771 2-671 limits assumed): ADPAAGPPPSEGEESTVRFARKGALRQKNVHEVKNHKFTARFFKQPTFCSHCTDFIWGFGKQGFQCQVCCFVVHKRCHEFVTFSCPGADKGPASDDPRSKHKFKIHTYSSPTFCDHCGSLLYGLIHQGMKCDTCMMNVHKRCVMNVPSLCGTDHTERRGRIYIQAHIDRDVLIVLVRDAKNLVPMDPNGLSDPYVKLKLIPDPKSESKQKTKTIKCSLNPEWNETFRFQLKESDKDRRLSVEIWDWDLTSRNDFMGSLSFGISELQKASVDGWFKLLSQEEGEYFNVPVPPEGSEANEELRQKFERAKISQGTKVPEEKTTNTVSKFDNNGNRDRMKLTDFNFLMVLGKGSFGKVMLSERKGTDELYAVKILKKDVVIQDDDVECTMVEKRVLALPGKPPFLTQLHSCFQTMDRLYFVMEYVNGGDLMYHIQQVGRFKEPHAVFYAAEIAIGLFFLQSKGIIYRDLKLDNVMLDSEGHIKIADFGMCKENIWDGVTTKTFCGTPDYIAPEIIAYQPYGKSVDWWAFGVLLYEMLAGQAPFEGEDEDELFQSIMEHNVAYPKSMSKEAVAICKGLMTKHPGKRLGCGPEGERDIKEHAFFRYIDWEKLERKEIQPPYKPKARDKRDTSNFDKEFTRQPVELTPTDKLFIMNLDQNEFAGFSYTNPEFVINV
Protein kinase C delta type (Homo sapiens), sequence (Q05655 whole entry, looked up, the tested form may be a part): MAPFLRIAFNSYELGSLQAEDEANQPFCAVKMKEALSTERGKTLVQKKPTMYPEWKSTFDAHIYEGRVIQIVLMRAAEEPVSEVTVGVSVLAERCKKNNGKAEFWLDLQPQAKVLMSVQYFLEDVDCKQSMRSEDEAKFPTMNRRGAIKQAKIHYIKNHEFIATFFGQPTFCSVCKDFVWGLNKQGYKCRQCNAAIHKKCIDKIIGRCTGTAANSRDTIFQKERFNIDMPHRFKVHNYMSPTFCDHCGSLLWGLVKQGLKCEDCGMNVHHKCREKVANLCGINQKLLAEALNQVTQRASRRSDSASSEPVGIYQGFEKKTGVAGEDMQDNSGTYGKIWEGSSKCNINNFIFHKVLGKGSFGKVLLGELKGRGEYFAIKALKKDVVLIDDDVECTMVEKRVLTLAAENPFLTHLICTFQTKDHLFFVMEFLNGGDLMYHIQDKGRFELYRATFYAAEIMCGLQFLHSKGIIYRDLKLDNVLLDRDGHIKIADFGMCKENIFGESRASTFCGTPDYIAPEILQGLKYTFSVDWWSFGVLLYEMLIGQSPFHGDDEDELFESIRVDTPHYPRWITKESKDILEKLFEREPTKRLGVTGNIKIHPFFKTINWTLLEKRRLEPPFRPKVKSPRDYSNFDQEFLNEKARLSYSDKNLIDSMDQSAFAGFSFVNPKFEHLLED

Turning to `CCCCCCCCCCCCCC[C@H]1OC[C@H](N)[C@H]1O`, the inhibition in assay [1] and in assay [2] was 50% throughout.
For the molecule `CCCCCCCCCCCCC/C=C/[C@@H](O)[C@H](CO)N(C)C`, the inhibition (as a rule, the relative decrease from the control value, in per cent) was determined as 35% in assay [3]; 50% in assay [1]; 47.1% in assay [4]; 49.2% in assay [5]; 40.4% in assay [6]; 43.8% in assay [7]. Moreover, the inhibition in assay [8] was found to be 83.9%; in assay [9], 99.1%; in assay [2], 50%; in assay [10], 68.5%; in [11], 100%; in assay [12], 44.3%.
As for `CCCCCCCCCCCCCC[C@@H]1OC[C@@H](N)[C@H]1O`, the inhibition in assay [1] and in assay [2] was 50% throughout.
With `CCCCCCCCCCCCCC[C@H]1OC[C@@H](N)[C@H]1O`, the inhibition in assay [1] and in assay [2] was 50% in each case.
Consider `CCCCCCCCCCCCCC[C@H]1OC[C@@H](N)[C@@H]1O`, for which the inhibition in [3] is 34%; in assay [13], 50%; in [1], 1.8%; in assay [4], 51.2%; in assay [5] it was 47.6%; in assay [6], 26.3%. In addition, the inhibition in assay [14] was 50%; in assay [7], 55.4%; in [8] it was 96.2%; in assay [9], 99.5%; in assay [2], 0.59%; in assay [10], 79.2%. The inhibition is 99.9% in assay [11] and 43.9% in [12].
For `CCCCCCCCCCCCCC[C@@H]1OC[C@H](N)[C@@H]1O`, the inhibition in assay [3] turned out to be 32.7%; in assay [13], 50%; in [1], 6.6%; in [4] it was 39.8%; in assay [5], 48.6%; in assay [6], 37.4%. For the same molecule, the inhibition in assay [14] was 50%; in assay [7], 56.6%; in assay [8], 69.6%; in assay [9], 100%; in [2] it was 4.6%; in assay [10] it was 48.5%. Moreover, the inhibition was found to be 98.5% in assay [11] and 27.9% in [12].
As to `CCCCCCCCCCCCCC[C@@H]1OC[C@@H](N)[C@@H]1O`, the inhibition in assay [3] was found to be 33.1%; in assay [13] it was 50%; in assay [1], 0.48%; in assay [4], 37.1%; in [5], 48.5%; in assay [6], 29.2%. The inhibition amounted to 50% in assay [14]; 47% in assay [7]; 67.5% in [8]; 99.8% in [9]; 0.94% in assay [2]; 45.1% in [10]. Also, the results for the inhibition in assay [11] and in assay [12] were 94.8% and 22.9%, respectively.
Take `CCCCCCCCCCCCCC[C@H]1OC[C@H](N)[C@@H]1O`: the inhibition in assay [1] and in [2] was 50% in each case.
As to `CCCCCCCCCCCCCC[C@@H]1OC[C@H](N)[C@H]1O`, the inhibition in assay [1] and in assay [2] was 50% each time.
